This note sets out measurements from ChEMBL document CHEMBL1154695 (J Med Chem, 2009).

The subject of data set [1] is Hepatitis C virus. Description: Antiviral activity against HCV by viral replicon assay. The class given is functional, Hepacivirus hominis. For orientation: Replicon systems follow genome replication, usually without infectious particles.
The nature of data set [2]: Chemical stability assessed as compound epimerization in potassium phosphate buffer of pH 7. The class given is physicochemical. The method in brief: (§1)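 Start concentration 0.25 mg/mL, followed over time at pH 7 in water, pH 7 phosphate (0.05 M) or pH 9 borate (0.1 M). Aliquots were drawn at intervals and HPLC measured the parent and the P1-(R) epimer VRT-394. k_obs is the sum of the forward and reverse epimerization rate constants; relative rate is taken against pH 7 water.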

Data set [3] concerns Plasma. Description: Stability in human plasma assessed as conversion to VRT-394 at 10 uM after 1 hr. In kind it is ADME, cell-free. The following applies: 1 µM, in the assay text read “1 uM” for “10 uM”.
Data set [4] can be described thus: Terminal half life in Sprague-Dawley rat at 10 mg/kg, po. Also on record: dose 10 mg/kg, route oral. To be noted: in vivo, read-out: beta t1/2 (converted). In kind it is ADME, organism-based. The gist of the method: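 Male Sprague-Dawley rats with cannulas received 10 mg/kg by gavage at 1 mg/mL (10 mL/kg) in a solid dispersion (HPMC-AS/SLS) taken up in 1% HPMC-AS and 10% vitamin E TPGS. Blood was drawn from 0.25 to 24 h into EDTA; plasma was acidified and assayed by LC/MS/MS. Parameters came from noncompartmental analysis.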

Data set [5] is described as follows: Inhibition of HCV NS3/4A protease. Also on record: species or system Hepacivirus hominis.
Data set [6] relates to Plasma. Description: Stability in human plasma relative to telaprevir. In kind it is ADME, cell-free. The method in brief: (§2)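 Rat, dog or human plasma was preincubated at 37 °C and spiked from DMSO stock to a final 1 or 10 μM (final DMSO 1%), in triplicate with shaking. Control was 0.1 M potassium phosphate pH 7.4. Sampling was at 0–120 min (rat, dog) or 0–180 min (human, buffer). Samples were acidified, extracted with ethyl acetate and run on chiral LC-MS/MS (MRM). Epimerization was scored by initial rate and k_H/k_D.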

Data set [7] can be described thus: Stability in rat plasma assessed as compound epimerization at 10 uM. The class given is ADME, cell-free. The method in brief:
as §2

Data set [8] deals with Plasma. Description: Stability in rat plasma relative to telaprevir. In kind it is ADME, cell-free. The method in brief:
as §2

The nature of data set [9]: Stability in potassium phosphate buffer of pH 7. In kind it is physicochemical. The gist of the method:
as §1

In data set [10] the test system is Plasma. The data set can be described thus: Stability in human plasma assessed as conversion to VRT-394 at 1 uM after 1 hr.
A short description of data set [11]: Stability in boric acid-potassium chloride buffer of pH 9. In kind it is physicochemical. The gist of the method: as §1
The subject of data set [12] is Plasma. Description: Stability in dog plasma relative to telaprevir. In kind it is ADME, cell-free, Canis lupus familiaris. The method in brief: as §2

As usually defined, the IC99 is the point of the concentration-response curve where the effect stands at 99%. Low readings indicate an effect from little substance, high ones a need for much substance. A word on the Ki: it is a dissociation constant, usually derived from enzyme kinetics or from competition with a known ligand.

In data set [1], `CCC[C@H](NC(=O)[C@@H]1[C@H]2CCC[C@H]2CN1C(=O)[C@@H](NC(=O)[C@@H](NC(=O)c1cnccn1)C1CCCCC1)C(C)(C)C)C(=O)C(=O)NC1CC1` yielded an IC99 of 3.3 µM. Further, in data set [2], the half-life was 35 h. Also, the Activity in [3] is 35%.
As to `[2H][C@@](CCC)(NC(=O)[C@@H]1[C@H]2CCC[C@H]2CN1C(=O)[C@@H](NC(=O)[C@@H](NC(=O)c1cnccn1)C1CCCCC1)C(C)(C)C)C(=O)C(=O)NC1CC1`, the half-life in data set [4] is 1.5 h. The same compound registered an IC99 in [1] of 4 µM. In data set [5], this compound had a Ki of 0.02 µM. Moreover, the Activity result in data set [6] was “Stable”; in data set [8], “Stable”; in [9] it was “Stable”; in data set [10], 10%; in [11], “Stable”; in data set [12], “Stable”. Moreover, in data set [7], the half-life at 10 µM is greater than 4 h.
Consider `CCC[C@@H](NC(=O)[C@@H]1[C@H]2CCC[C@H]2CN1C(=O)[C@@H](NC(=O)[C@@H](NC(=O)c1cnccn1)C1CCCCC1)C(C)(C)C)C(=O)C(=O)NC1CC1`, for which the Ki in data set [5] was greater than 1 µM.
